Test results as given in PMC3180826 (ACS chemical neuroscience, 2010).
Where a chain is given by its changes, count along the chain named.

Tests used:
rM1 Y381A = target: T1, rM1 Y381A (Rattus norvegicus, UniProt P08482, Y381A); assay: Calcium mobilization in rM1 Y381A; assay type: cell-based; conditions: for potency at M1 Y381A compared with WT M1: M1Y381A CHO cells vs WT M1 CHO cells
T1 sequence (P08482 1-460 Y381A): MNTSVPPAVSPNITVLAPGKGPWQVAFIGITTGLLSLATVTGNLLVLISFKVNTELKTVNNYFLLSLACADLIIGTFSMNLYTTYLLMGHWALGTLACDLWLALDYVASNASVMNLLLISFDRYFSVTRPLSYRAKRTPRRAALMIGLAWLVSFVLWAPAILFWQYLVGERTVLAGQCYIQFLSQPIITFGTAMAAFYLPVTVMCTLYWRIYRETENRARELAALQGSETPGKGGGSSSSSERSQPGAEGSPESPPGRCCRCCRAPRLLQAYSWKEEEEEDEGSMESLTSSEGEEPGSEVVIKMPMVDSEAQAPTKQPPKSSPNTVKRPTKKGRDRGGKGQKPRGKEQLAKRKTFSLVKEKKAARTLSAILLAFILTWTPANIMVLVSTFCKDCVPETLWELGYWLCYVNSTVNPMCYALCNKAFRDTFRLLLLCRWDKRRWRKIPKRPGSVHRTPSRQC

M5 = target: T2, M5 (Homo sapiens, UniProt P08912); assay: Antagonism of EC80 ACh response, calcium mobilization, M5; assay type: cell-based; conditions: read-out: M5 antagonism IC50; attenuation of EC80 ACh response
T2 sequence (P08912 1-532): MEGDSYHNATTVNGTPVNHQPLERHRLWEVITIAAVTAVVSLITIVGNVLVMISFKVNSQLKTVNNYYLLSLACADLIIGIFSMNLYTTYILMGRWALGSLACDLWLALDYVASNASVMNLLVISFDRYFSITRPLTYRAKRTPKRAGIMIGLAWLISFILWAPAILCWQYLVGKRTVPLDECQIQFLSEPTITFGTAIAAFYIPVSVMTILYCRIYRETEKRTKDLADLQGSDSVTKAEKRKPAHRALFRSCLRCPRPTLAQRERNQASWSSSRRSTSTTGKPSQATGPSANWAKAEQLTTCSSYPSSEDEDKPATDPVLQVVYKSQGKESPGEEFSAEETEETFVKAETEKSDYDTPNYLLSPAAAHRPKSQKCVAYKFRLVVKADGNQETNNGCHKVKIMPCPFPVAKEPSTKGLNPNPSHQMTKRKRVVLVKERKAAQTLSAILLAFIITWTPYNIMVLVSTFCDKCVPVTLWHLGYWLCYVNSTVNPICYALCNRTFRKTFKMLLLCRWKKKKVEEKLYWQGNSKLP

M2 = target: T3, M2 (Homo sapiens, UniProt P08172); assay: Antagonism of EC80 ACh response, calcium mobilization, M2; assay type: cell-based; conditions: read-out: M2 antagonism IC50; attenuation of EC80 ACh response
T3 sequence (P08172 1-466): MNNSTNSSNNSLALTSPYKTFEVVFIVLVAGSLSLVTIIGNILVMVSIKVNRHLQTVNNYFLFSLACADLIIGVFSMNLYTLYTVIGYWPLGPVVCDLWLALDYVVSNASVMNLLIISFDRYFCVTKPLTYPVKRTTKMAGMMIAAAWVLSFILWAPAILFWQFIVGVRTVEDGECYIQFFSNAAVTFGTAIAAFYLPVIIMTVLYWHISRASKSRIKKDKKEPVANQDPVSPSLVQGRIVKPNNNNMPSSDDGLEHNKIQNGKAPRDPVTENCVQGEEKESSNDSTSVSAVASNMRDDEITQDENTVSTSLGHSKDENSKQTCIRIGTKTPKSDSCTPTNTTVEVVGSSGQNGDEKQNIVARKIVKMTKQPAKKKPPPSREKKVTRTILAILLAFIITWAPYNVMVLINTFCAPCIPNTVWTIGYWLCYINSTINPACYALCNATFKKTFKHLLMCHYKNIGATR

hM5 = target: T4, hM5 (Homo sapiens, UniProt P08912); assay: Calcium mobilization assay, agonist mode, M5; assay type: cell-based; conditions: up to 30 μM
T4 sequence (P08912 1-532): T2 sequence (P08912 1-532)
In short: (§1)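 CHO-K1 cells stably expressing hM2/Gqi5 or rM4/Gqi5 (6 × 10^4 cells/well), or hM3 or hM5 (5 × 10^4 cells/well), were cultured overnight at 37 °C in 5% CO2. Cells were loaded with 2 μM Fluo-4 AM for 1 h at 37 °C in HBSS with 20 mM HEPES and 2.5 mM probenecid, pH 7.4. Eight-point test compound concentration series were added at 19 s of a 130 s read. Calcium flux was read as fluorescence fold over basal.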

hM3 = hM3 (Homo sapiens, UniProt P20309); assay: Calcium mobilization assay, agonist mode, M3; assay type: cell-based; conditions: up to 30 μM
In short: as §1

hM2 = target: T5, hM2 (Homo sapiens, UniProt P08172); assay: Calcium mobilization assay, agonist mode, M2; assay type: cell-based; conditions: up to 30 μM
T5 sequence (P08172 1-466): T3 sequence (P08172 1-466)
In short: as §1

rM4 = target: T6, rM4 (Rattus norvegicus, UniProt P08485); assay: Calcium mobilization assay, agonist mode, M4; assay type: cell-based; conditions: up to 30 μM
T6 sequence (P08485 1-478): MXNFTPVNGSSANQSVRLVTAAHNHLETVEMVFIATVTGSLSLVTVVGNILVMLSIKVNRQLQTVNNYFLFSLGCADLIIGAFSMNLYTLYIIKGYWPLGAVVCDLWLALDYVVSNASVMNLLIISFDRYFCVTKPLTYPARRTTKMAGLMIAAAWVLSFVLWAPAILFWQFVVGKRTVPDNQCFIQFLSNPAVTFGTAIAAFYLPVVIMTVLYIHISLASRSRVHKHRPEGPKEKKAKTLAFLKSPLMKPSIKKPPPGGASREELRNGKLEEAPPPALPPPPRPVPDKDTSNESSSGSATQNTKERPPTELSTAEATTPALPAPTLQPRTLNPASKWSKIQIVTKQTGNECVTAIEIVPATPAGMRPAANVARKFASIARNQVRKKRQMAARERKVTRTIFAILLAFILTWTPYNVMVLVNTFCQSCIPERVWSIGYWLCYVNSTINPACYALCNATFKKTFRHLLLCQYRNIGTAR
In short: as §1

rM1 receptor = target: T7, rM1 receptor (Rattus norvegicus, UniProt P08482); assay: Calcium mobilization assay, CHO-K1 cells stably expressing rM1; assay type: cell-based; conditions: for EC50: read-out: M1 EC50; for M1 potency and efficacy (SAR statement): substitution around the benzyl ring
T7 sequence (P08482 1-460): T1 sequence (P08482 1-460 Y381A) with A381Y

M1 = target: T8, M1 (Rattus norvegicus, UniProt P08482); assay: HTS confirmation concentration-response in M1-CHO cells; assay type: cell-based; conditions: for sensitivity to block by atropine: concentration series in the presence of atropine; for EC50: read-out: M1 EC50, from the DPI DMSO stock
T8 sequence (P08482 1-460): T1 sequence (P08482 1-460 Y381A) with A381Y

[1] = test system: scopolamine-induced deficits in contextual fear conditioning; assay: Contextual fear conditioning, scopolamine-induced deficit; assay type: in vivo; conditions: rat; for effect on acquisition of contextual fear conditioning response: 0.2 mg/kg s.c., 15 minutes prior to training, 0.2 mg/kg
In short: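 Male Sprague–Dawley rats (380–420 g) were habituated to vehicle injections for 2 days. Test compound (1–10 mg/kg ip) was given 30 min before training, and scopolamine (0.2 mg/kg sc) or vehicle 15 min before. Training used two 1 s, 0.5 mA footshocks 2.5 min apart, with a vanilla odour cue. At 24 h, video-scored freezing over 7 min was expressed as percent. Groups had 3–4 rats; one-way ANOVA with Dunnett's test against vehicle/scopolamine.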

[2] = Plasma-brain exposure profile PK study; assay type: in vivo; conditions: rat
In short: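 Test compound was dissolved in sterile water at 5 mg/mL and dosed at 10 mg/kg ip in male Sprague–Dawley rats (225–250 g). Plasma and brain were collected at 0.5, 1, 2, 4 and 8 h, with three rats per time point. Brains were homogenized 1:3 in PBS, and samples were extracted by acetonitrile/0.1% formic acid precipitation with internal standard. Quantification was by LC-MS/MS SRM (10–2000 ng/mL calibration), with noncompartmental analysis.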

Aqueous solubility = assay type: physicochemical; conditions: water
[3] = rM1 CHO-K1, calcium mobilization

Chain of hM3 (P20309 whole entry): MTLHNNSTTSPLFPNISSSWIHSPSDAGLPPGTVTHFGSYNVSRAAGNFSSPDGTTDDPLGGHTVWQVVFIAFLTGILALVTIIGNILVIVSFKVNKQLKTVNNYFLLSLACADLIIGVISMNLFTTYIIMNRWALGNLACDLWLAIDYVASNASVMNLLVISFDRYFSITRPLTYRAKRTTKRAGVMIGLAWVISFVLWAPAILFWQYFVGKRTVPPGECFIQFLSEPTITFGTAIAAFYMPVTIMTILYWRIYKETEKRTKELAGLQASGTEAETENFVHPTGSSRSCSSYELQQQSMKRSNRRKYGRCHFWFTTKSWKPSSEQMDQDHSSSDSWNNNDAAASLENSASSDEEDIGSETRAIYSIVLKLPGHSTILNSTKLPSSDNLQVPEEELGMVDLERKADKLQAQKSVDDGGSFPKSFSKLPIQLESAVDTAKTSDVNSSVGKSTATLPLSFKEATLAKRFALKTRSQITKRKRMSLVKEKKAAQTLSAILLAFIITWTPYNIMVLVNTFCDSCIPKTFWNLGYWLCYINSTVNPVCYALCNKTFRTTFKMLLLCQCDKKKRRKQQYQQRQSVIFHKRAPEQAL

With `Clc1ccc2c(c1)N=C(N1CCNCC1)c1ccccc1N2` [NDMC, N-desmethylclozapine, reference compound] as the compound, how does the “potency at M1 Y381A compared with WT M1” value (rM1 Y381A) read?
Its value is “potency similar to that observed in cells expressing WT M1”.

What does the source list for `Cc1ccccc1CN1CCC(N2CCC(n3c(=O)[nH]c4ccccc43)CC2)CC1` [TBPB]?
IC50 (M5): 10100 nM; IC50 (M2): 1100 nM

Which “agonist activity at M5” value (hM5) does the source give for `CCOC(=O)N1CCC(NCCNC(=O)c2cccs2)CC1` [VU0177548] here?
Its value is “no alteration was detected in baseline”.

What about the “agonist activity at M3” value (hM3) of the same compound?
The value was “no alteration was detected in baseline”.

And the “agonist activity at M2” value (hM2)?
Its value is “no alteration was detected in baseline”.

What about the “rM1 Y381A AChmax (maximal efficacy)” value (rM1 Y381A; rM1 Y381A cells) of the same compound?
Its value is 44.69 % max.

And the EC50 (rM1 Y381A; read-out: rM1 Y381A EC50, rM1 Y381A cells)?
The EC50 was 1230 nM.

What about the “agonist activity at M4” value (rM4) of the same compound?
The value was “no alteration was detected in baseline”.

And the EC50 (rM1 receptor; [3])?
The EC50 was 1740 nM.

What about the “selectivity for M1 vs. M4” value (M1; M1-CHO vs M4/Gqi5 CHO cells) of the same compound?
The value was > 50 fold.

What about the “sensitivity to block by atropine” value (M1) of the same compound?
Its value is “sensitive to block by atropine”.

What about the EC50 (M1) of the same compound?
Its EC50 is ~1000 nM.

With `CCOC(=O)N1CCC(NCCNC(=O)c2ccccc2Cl)CC1` [VU0207811] as the compound, how does the “agonist activity at M5” value (hM5) read?
The value was “no alteration was detected in baseline”.

And the “agonist activity at M3” value (hM3)?
Its value is “no alteration was detected in baseline”.

And the “agonist activity at M2” value (hM2)?
The value was “no alteration was detected in baseline”.

What about the “rM1 Y381A AChmax (maximal efficacy)” value (rM1 Y381A; rM1 Y381A cells) of the same compound?
Its value is 45.80 % max.

And the “agonist activity at M4” value (rM4)?
Its value is “no alteration was detected in baseline”.

And the EC50 (rM1 receptor; [3])?
Its EC50 is 804 nM.

What about the “sensitivity to block by atropine” value (M1) of the same compound?
Its value is “sensitive to block by atropine”.

And the EC50 (M1)?
The EC50 was ~1000 nM.

For `CCOC(=O)N1CCC(NCCNC(=O)c2ccccc2C)CC1` [VU0357017, ethyl 4-(2-(2-methylbenzamido)ethylamino)piperidine-1-carboxylate], which “agonist activity at M5” value (hM5) is on record?
The value was “no activity”.

And the “agonist activity at M3” value (hM3)?
Its value is “no activity”.

What about the “agonist activity at M2” value (hM2) of the same compound?
Its value is “no activity”.

What about the “potency at M1 Y381A compared with WT M1” value (rM1 Y381A) of the same compound?
Its value is “potencies similar to those observed in WT M1 CHO cells”.

What about the “agonist activity at M4” value (rM4) of the same compound?
The value was “no activity”.

And the “ACh Max efficacy” value (rM1 receptor; [3])?
Its value is 80.52 % ACh Max.

What about the “reversal of scopolamine-induced deficits in contextual fear conditioning” value ([1]; 10 mg/kg i.p., scopolamine 0.2 mg/kg s.c., p < 0.05) of the same compound?
Its value is “significant reversal”.

What about the Kp ([2]; male, Sprague-Dawley, brain and plasma, ip, 10 mg/kg) of the same compound?
Its Kp is 1.46.

And the brain level ([2]; 10 mg/kg i.p., brain)?
Its brain level is 4338.90 ± 1071.20 ng/mL.

What about the plasma level ([2]; 10 mg/kg i.p., plasma) of the same compound?
The plasma level was 1053.49 ± 276.03 ng/mL.

What about the central penetrance ([2]; i.p. administration) of the same compound?
The central penetrance was “centrally-penetrant”.

What about the solubility (Aqueous solubility) of the same compound?
Its solubility is > 25 mg/mL.

For `CCOC(=O)N1CCC(NCCNC(=O)c2ccc(F)cc2)CC1.O=C(O)C(F)(F)F` [VU0359993], which “M1 potency and efficacy (SAR statement)” value (rM1 receptor) is on record?
The value was “retaining substantial potency and efficacy”.

With `CCOC(=O)N1CCC(NCCNC(=O)c2cccc(F)c2)CC1.O=C(O)C(F)(F)F` [VU0359995] as the compound, how does the “M1 potency and efficacy (SAR statement)” value (rM1 receptor) read?
The value was “retaining substantial potency and efficacy”.

For `CCOC(=O)N1CCC(NCCNC(=O)c2cccc(OC)c2)CC1.O=C(O)C(F)(F)F` [VU0360014], which “M1 potency and efficacy (SAR statement)” value (rM1 receptor) is on record?
Its value is “retaining substantial potency and efficacy”.

With `CN1[C@@H]2C[C@@H](OC(=O)[C@H](CO)c3ccccc3)C[C@H]1[C@@H]1O[C@@H]12` [scopolamine] as the compound, how does the “effect on acquisition of contextual fear conditioning response” value [1] read?
The value was “significant disruption”.

What about the “effect on acquisition of contextual fear conditioning response” value ([1]; listed as Scopolamine) of the same compound?
The value was “robust disruption”.
